This note sets out measurements from ChEMBL document CHEMBL4011639, “Discovery of Novel Nucleotide Prodrugs with Improved Potency Against HCV Variants Carrying NS5B S282T Mutation” (J Med Chem, 2017).

A value given as a limit tells only on which side of the number the result lay.

The test system of data set [1] is Hepatitis C virus subtype 1b. The experiment in a line: Ratio of EC50 for HCV genotype 1b replicon NS5B S282T mutant to EC50 for wild type HCV genotype 1b replicon NS5B. The method, boiled down:
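Huh7 cells carrying wild-type or S282T mutant HCV genotype 1b replicon, 8000 cells per well, exposed to 3-fold compound dilution series (0.5% DMSO final, duplicates) for 72 h at 37 °C, 5% CO2. Replicon activity read by Bright-Glo luciferase luminescence. EC50 averaged from duplicate determinations; ratio taken as S282T EC50 over wild-type EC50.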

Data set [2] relates to Huh-7. The experiment in a line: Cytotoxicity against human HuH7 cells assessed as reduction in cell viability up to 100 uM after 72 hrs by Cell Titer-Fluor Cell assay. The class given is cell-based. The following applies: huh-7, 72 h. The method, boiled down: (§1)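 Huh7 cells carrying HCV genotype 1b replicon, 8000 per well, in duplicate 3-fold dilution series with 0.5% DMSO final; 72 h at 37 °C, 5% CO2. Viability read by Cell Titer-Fluor fluorescence after 5 min; replicon inhibition read by Bright-Glo luciferase luminescence in the same wells. EC50 and CC50 come from curve fitting.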

Data set [3] can be described thus: Inhibition of wild type NS5B in HCV genotype 1b replicon expressed in human HuH7 cells after 72 hrs by bright Glo-luciferase reporter gene assay. It counts as cell-based, Hepatitis C virus subtype 1b. The following applies: Hepatitis C virus, Huh-7, 72 h. The gist of the method:
as §1

A short description of data set [4]: Half life in human plasma […] by LC/MS/MS analysis. It counts as ADME, cell-free. The method, boiled down:
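Pooled human plasma adjusted to pH 7.4 and prewarmed, then spiked to 2 μM final from a 200 μM DMSO working solution, in duplicate. Sampled at 0, 10, 30, 60 and 120 min and quenched with acetonitrile containing tolbutamide and buspirone. LC/MS/MS (MRM) peak area ratios; ke from linear regression of the initial linear phase, t1/2 = ln2/ke.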

Data set [5] is described as follows: Half life in human liver S9 fraction at 10 uM by LC/MS/MS analysis. The class given is ADME. The method, boiled down:
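Compound at 10 μM working solution (1% DMSO, 5% MeOH in 100 mM Tris) incubated at 37 °C with human liver S9 at 1 mg protein/mL final. Reactions stopped with cold acetonitrile containing tolbutamide internal standard at 0, 5, 10, 20, 30 and 60 min. Parent measured by LC/MS/MS (MRM) as analyte/IS peak area ratio, given as percent remaining versus 0 min; half-life fitted.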

As usually defined, the EC50 is the concentration that produces a half-maximal response. Low readings indicate an effect from little substance, high ones a need for much substance. As a reminder, the half-life is the time in which the quantity being followed falls by half. Turning to `CC(C)OC(=O)[C@H](C)N[P@](=O)(OC[C@H]1O[C@@H](n2ccc(=O)[nH]c2=O)[C@](C)(F)[C@@H]1O)Oc1ccccc1` [SOFOSBUVIR], the Ratio EC50 in data set [1] turned out to be 8.1. For the same compound, the Activity entry in data set [2] is reported as “Non-Toxic”. In data set [3], this compound showed an EC50 of 150 nM. This compound came in with a half-life in data set [4] of over 3.85 h. Moreover, the half-life at 10 µM in data set [5] was determined as 0.802 h.

`CCCCCC(=O)Nc1ccn([C@@H]2O[C@H](CO[P@@](=O)(N[C@@H](C)C(=O)OC(C)C)Oc3ccccc3)[C@@H](O)[C@@]2(C)F)c(=O)n1`: in data set [2], the Activity entry is “Non-Toxic”. In data set [3], this compound registered an EC50 of 250 nM.

For `CC(C)OC(=O)[C@H](C)N[P@](=O)(OC[C@H]1O[C@@H](n2ccc(NC(=O)C(C)C)nc2=O)[C@](C)(F)[C@@H]1O)Oc1ccccc1`, the Activity entry in data set [2] was “Non-Toxic”. The same compound had a half-maximal effective concentration (EC50) in data set [3] of 2200 nM.

In the case of `CCC(=O)Nc1ccn([C@@H]2O[C@H](CO[P@@](=O)(N[C@@H](C)C(=O)OC(C)C)Oc3ccccc3)[C@@H](O)[C@@]2(C)F)c(=O)n1`, the Activity entry in data set [2] is “Non-Toxic”. The same compound returned an EC50 in data set [3] of 1480 nM.

For the compound `CCOC(=O)Nc1ccn([C@@H]2O[C@H](CO[P@@](=O)(N[C@@H](C)C(=O)OC(C)C)Oc3ccccc3)[C@@H](O)[C@@]2(C)F)c(=O)n1`, in data set [2], the Activity result was “Non-Toxic”. The EC50 in data set [3] is 8360 nM.

For the compound `CC(C)OC(=O)[C@H](C)N[P@](=O)(OC[C@H]1O[C@@H](n2ccc(NC(=O)C3CC3)nc2=O)[C@](C)(F)[C@@H]1O)Oc1ccccc1`, the Activity entry in data set [2] is given as “Non-Toxic”. In data set [3], this compound returned a 50% effective concentration (EC50) of 2250 nM.

For `CCC(CC)OC(=O)Nc1ccn([C@@H]2O[C@H](CO[P@@](=O)(N[C@@H](C)C(=O)OC(C)C)Oc3ccccc3)[C@@H](O)[C@@]2(C)F)c(=O)n1`, the Activity entry in data set [2] is “Non-Toxic”. Moreover, in data set [3], the EC50 is over 10000 nM.

As to `CCCCOC(=O)Nc1ccn([C@@H]2O[C@H](CO[P@@](=O)(N[C@@H](C)C(=O)OC(C)C)Oc3ccccc3)[C@@H](O)[C@@]2(C)F)c(=O)n1`, the Activity entry in data set [2] is recorded as “Non-Toxic”. In data set [3], this compound showed a 50% effective concentration (EC50) of 2610 nM.

Consider `CC(C)OC(=O)Nc1ccn([C@@H]2O[C@H](CO[P@@](=O)(N[C@@H](C)C(=O)OC(C)C)Oc3ccccc3)[C@@H](O)[C@@]2(C)F)c(=O)n1`, for which the Activity result in data set [2] is given as “Non-Toxic”. In addition, the EC50 in data set [3] was found to be 3870 nM.

As for `CC(C)OC(=O)[C@H](C)N[P@](=O)(OC[C@H]1O[C@@H](n2ccc(NC(=O)c3ccc(Cl)cc3)nc2=O)[C@](C)(F)[C@@H]1O)Oc1ccccc1`, in data set [2], the Activity result was “Non-Toxic”. In data set [3], this compound came in with a concentration for a half-maximal effect (EC50) of 1920 nM.

As for `CC(C)OC(=O)[C@H](C)N[P@](=O)(OC[C@H]1O[C@@H](n2ccc(NC(=O)C3CCCCC3)nc2=O)[C@](C)(F)[C@@H]1O)Oc1ccccc1`, in data set [2], the Activity entry is on record as “Non-Toxic”. This compound had a concentration giving a half-maximal response (EC50) in data set [3] of 4200 nM.

Take `CCCC(CCC)C(=O)Nc1ccn([C@@H]2O[C@H](CO[P@@](=O)(N[C@@H](C)C(=O)OC(C)C)Oc3ccccc3)[C@@H](O)[C@@]2(C)F)c(=O)n1`: in data set [2], the Activity entry is “Non-Toxic”. In data set [3], this compound registered an EC50 of 1640 nM.

For the compound `CC(C)OC(=O)[C@H](C)N[P@](=O)(OC[C@H]1O[C@@H](n2ccc(N)nc2=O)[C@](C)(F)[C@@H]1O)Oc1ccccc1`, the Ratio EC50 in data set [1] was found to be 4.1. Further, the Activity entry in data set [2] is given as “Non-Toxic”. It took 660 nM to reach a half-maximal effect in data set [3] (EC50). In addition, the half-life in data set [4] is over 3.85 h. For the same compound, the half-life at 10 µM in data set [5] was determined as 1.78 h.

With `COc1ccc(C(=O)Nc2ccn([C@@H]3O[C@H](CO[P@@](=O)(N[C@@H](C)C(=O)OC(C)C)Oc4ccccc4)[C@@H](O)[C@@]3(C)F)c(=O)n2)cc1`, in data set [2], the Activity result is “Non-Toxic”. This compound also gave a concentration giving a half-maximal response (EC50) in data set [3] of over 10000 nM.

On to `CCCOC(=O)Nc1ccn([C@@H]2O[C@H](CO[P@@](=O)(N[C@@H](C)C(=O)OC(C)C)Oc3ccccc3)[C@@H](O)[C@@]2(C)F)c(=O)n1`, for which the Activity result in data set [2] is on record as “Non-Toxic”. For the same compound, a half-maximal effect in data set [3] (EC50) was put at 6010 nM.

For `CCC(CC)C(=O)Nc1ccn([C@@H]2O[C@H](CO[P@@](=O)(N[C@@H](C)C(=O)OC(C)C)Oc3ccccc3)[C@@H](O)[C@@]2(C)F)c(=O)n1`, the Activity entry in data set [2] was “Non-Toxic”. In data set [3], this compound showed an EC50 of over 10000 nM.

As for `CCCCCCOC(=O)Nc1ccn([C@@H]2O[C@H](CO[P@@](=O)(N[C@@H](C)C(=O)OC(C)C)Oc3ccccc3)[C@@H](O)[C@@]2(C)F)c(=O)n1`, in data set [2], the Activity entry is listed as “Non-Toxic”. In data set [3], this compound displayed a half-maximal effective concentration (EC50) of over 10000 nM.

In the case of `CC(C)C(=O)OC[C@H]1O[C@@H](n2ccc(N)nc2=O)[C@](C)(F)[C@@H]1OC(=O)C(C)C` [MERICITABINE], the Activity entry in data set [2] is listed as “Non-Toxic”. In data set [3], this compound had a concentration for a half-maximal effect (EC50) of 1110 nM.

Consider `CC(C)OC(=O)[C@H](C)N[P@](=O)(OC[C@H]1O[C@@H](n2ccc(NC(=O)/C=C/c3ccccc3)nc2=O)[C@](C)(F)[C@@H]1O)Oc1ccccc1`, for which, in data set [2], the Activity entry is “Non-Toxic”. Moreover, a half-maximal response in data set [3] (EC50) required 4080 nM.

`CC(C)OC(=O)[C@H](C)N[P@](=O)(OC[C@H]1O[C@@H](n2ccc(NC(=O)Cc3ccccc3)nc2=O)[C@](C)(F)[C@@H]1O)Oc1ccccc1`: in data set [2], the Activity result is recorded as “Non-Toxic”. Further, a half-maximal effect in data set [3] (EC50) was put at 1320 nM.

On to `CC(C)OC(=O)[C@H](C)N[P@](=O)(OC[C@H]1O[C@@H](n2ccc(NC(=O)C(C)(C)Oc3ccc(Cl)cc3)nc2=O)[C@](C)(F)[C@@H]1O)Oc1ccccc1`, for which the Activity entry in data set [2] was “Non-Toxic”. The compound further yielded a concentration for a half-maximal effect (EC50) in data set [3] of 4020 nM.

For the compound `CC(C)OC(=O)[C@H](C)N[P@](=O)(OC[C@H]1O[C@@H](n2ccc(NC(=O)OCc3ccccc3)nc2=O)[C@](C)(F)[C@@H]1O)Oc1ccccc1`, the Activity entry in data set [2] is on record as “Non-Toxic”. In data set [3], this compound registered an EC50 of over 10000 nM.

Regarding `CC(C)OC(=O)[C@H](C)N[P@](=O)(OC[C@H]1O[C@@H](n2ccc(NC(=O)CCc3ccccc3)nc2=O)[C@](C)(F)[C@@H]1O)Oc1ccccc1`, the Activity entry in data set [2] is reported as “Non-Toxic”. This compound also gave a concentration for a half-maximal effect (EC50) in data set [3] of 1470 nM.

As to `CC(C)OC(=O)[C@H](C)N[P@](=O)(OC[C@H]1O[C@@H](n2ccc(NC(=O)c3ccccc3)nc2=O)[C@](C)(F)[C@@H]1O)Oc1ccccc1`, the Activity result in data set [2] was “Non-Toxic”. In addition, the 50% effective concentration (EC50) in data set [3] was determined as 1990 nM.

For the compound `CC(=O)Nc1ccn([C@@H]2O[C@H](CO[P@@](=O)(N[C@@H](C)C(=O)OC(C)C)Oc3ccccc3)[C@@H](O)[C@@]2(C)F)c(=O)n1`, in data set [2], the Activity result is on record as “Non-Toxic”. This compound also gave a concentration giving a half-maximal response (EC50) in data set [3] of 1040 nM.

As to `CCCCC(=O)Nc1ccn([C@@H]2O[C@H](CO[P@@](=O)(N[C@@H](C)C(=O)OC(C)C)Oc3ccccc3)[C@@H](O)[C@@]2(C)F)c(=O)n1`, the Activity result in data set [2] was “Non-Toxic”. In data set [3], this compound yielded an EC50 of 190 nM.

Regarding `CC(C)CCC(=O)Nc1ccn([C@@H]2O[C@H](CO[P@@](=O)(N[C@@H](C)C(=O)OC(C)C)Oc3ccccc3)[C@@H](O)[C@@]2(C)F)c(=O)n1`, the Activity entry in data set [2] is “Non-Toxic”. Further, the EC50 in data set [3] stood at 670 nM.

With `CCCCCOC(=O)Nc1ccn([C@@H]2O[C@H](CO[P@@](=O)(N[C@@H](C)C(=O)OC(C)C)Oc3ccccc3)[C@@H](O)[C@@]2(C)F)c(=O)n1`, in data set [2], the Activity entry was “Non-Toxic”. This compound also came in with an EC50 in data set [3] of over 10000 nM.

Take `CC(C)COC(=O)Nc1ccn([C@@H]2O[C@H](CO[P@@](=O)(N[C@@H](C)C(=O)OC(C)C)Oc3ccccc3)[C@@H](O)[C@@]2(C)F)c(=O)n1`: the Activity entry in data set [2] is reported as “Non-Toxic”. In data set [3], this compound came in with an EC50 of over 10000 nM.

Regarding `CC(C)OC(=O)[C@H](C)N[P@](=O)(OC[C@H]1O[C@@H](n2ccc(NC(=O)C3CCC3)nc2=O)[C@](C)(F)[C@@H]1O)Oc1ccccc1`, in data set [2], the Activity entry is reported as “Non-Toxic”. The compound also displayed a 50% effective concentration (EC50) in data set [3] of 190 nM.

In the case of `CC(C)OC(=O)[C@H](C)N[P@](=O)(OC[C@H]1O[C@@H](n2ccc(NC(=O)OC3CCCCC3)nc2=O)[C@](C)(F)[C@@H]1O)Oc1ccccc1`, in data set [2], the Activity result was “Non-Toxic”. This compound also returned a concentration giving a half-maximal response (EC50) in data set [3] of over 10000 nM.
